SMILES strings stand for the structures.

A word on the Ki: it is a dissociation constant, usually derived from enzyme kinetics or from competition with a known ligand. The inhibition is the change of the read-out against control, counted positive when it falls. One may read the logP as a log measure of how a compound divides between an organic and an aqueous phase. For orientation: logD means lipophilicity at a set pH, counting ionised and neutral species. In general, IC50 refers to the concentration at which inhibition is half-maximal. By efflux ratio is commonly meant a quotient of directional permeabilities that is used to spot active efflux. A word on the Cmax: it is the highest concentration seen after dosing. The AUC(0-t) is the area under the concentration-time curve up to a stated or last time point.

Data set [1] addresses Voltage-dependent calcium channel subunit alpha-2/delta-1 (Homo sapiens, UniProt P54289). Briefly: Displacement of [3H]-gabapentin from human Cav alpha2delta1 expressed in CHO-K1 cell membranes incubated for 60 mins by scintillation counting method. Set-up: species or system Membrane. An outline of the steps: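 Radioligand binding with [3H]-gabapentin on α2δ-1-enriched membranes from CHO-K1 cells expressing human Cav2.2/β3/α2δ1. Compounds were first screened at 10 μM. Ki was calculated for those giving more than 50% inhibition. Values are mean ± SD of two determinations.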

Data set [2] has as its target CYP3A4 (Homo sapiens, UniProt P08684). Briefly: Inhibition of recombinant CYP3A4 (unknown origin) using BFC as substrate at 1 uM measured after 30 mins in presence of NADPH generating system by fluorescence assay relative to control. The conditions noted are these: recombinant CYP3A4, probe BFC. It counts as ADME. An outline of the steps:
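Recombinant human CYP3A4 incubated with test compound at 1 μM. 7-Benzyloxy-4-trifluoromethylcoumarin (BFC) was the probe substrate, with fluorescence read-out, reported as percent inhibition.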

Data set [3] can be described thus: Lipophilicity, logP of compound. The format is physicochemical. Conditions: octanol/water; call rule not given here.
Data set [4] can be described thus: Lipophilicity, logD of compound at pH 7.4. It counts as physicochemical. Conditions: buffer.
The target in data set [5] is CYP1A2 (Homo sapiens, UniProt P05177). Briefly: Inhibition of CYP1A2 (unknown origin) at 1 uM relative to control. It counts as ADME. An outline of the steps: (§1)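 Recombinant human CYP isoforms (1A2, 2C9, 2C19, 2D6) were each tested with compound at 1 μM. Read-out is percent inhibition.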
In data set [6] the target is CYP2C9 (Homo sapiens, UniProt P11712). Briefly: Inhibition of CYP2C9 (unknown origin) at 1 uM relative to control. The format is ADME. An outline of the steps:
as §1

The target in data set [7] is CYP2C19 (Homo sapiens, UniProt P33261). Briefly: Inhibition of CYP2C19 (unknown origin) at 1 uM relative to control. It counts as ADME. An outline of the steps:
as §1

Data set [8] concerns the target CYP2D6 (Homo sapiens, UniProt P10635). Briefly: Inhibition of CYP2D6 (unknown origin) at 1 uM relative to control. The format is ADME. An outline of the steps:
as §1

Data set [9] can be described thus: Metabolic stability in human liver microsomes assessed as intrinsic clearance per mg protein at 1 uM measured upto 60 mins in presence of NADPH generating system by UPLC-MS/MS analysis. Conditions: read-out: CLH. It counts as ADME, Microsome.
A short description of data set [10]: Metabolic stability in rat liver microsomes assessed as intrinsic clearance per mg protein at 1 uM measured upto 60 mins in presence of NADPH generating system by UPLC-MS/MS analysis. The conditions noted are these: read-out: CLH. The format is ADME, Microsome. On the technique in general: Liver microsomes are a subcellular fraction often used to study metabolism.

A short description of data set [11]: Metabolic stability in mouse liver microsomes assessed as intrinsic clearance per mg protein at 1 uM measured upto 60 mins in presence of NADPH generating system by UPLC-MS/MS analysis. The format is ADME, Microsome. The conditions noted are these: read-out: CLH.
Data set [12] deals with Voltage-gated inwardly rectifying potassium channel KCNH2 (Homo sapiens, UniProt Q12809). Description: Inhibition of human ERG.
A short description of data set [13]: Permeability of compound in human Caco2 cells. It counts as ADME, cell-based. The conditions noted are these: Caco-2, read-out: permeability. On the technique in general: Passage across Caco-2 layers is used to estimate intestinal permeability.
Data set [14] is described as follows: Efflux ratio of permeability in human Caco2 cells. The format is ADME, cell-based. Conditions: Caco-2.
Data set [15] concerns Mus musculus. Briefly: Analgesic activity in CD1 mouse model of capsaicin-induced mechanical hypersensitivity assessed as reduction in mechanical hypersensitivity at 20 mg/kg, ip administered 30 mins prior to capsaicin stimulation and measured after 15 mins. It counts as functional. Set-up: scale not given: the % may be the effect or the level left. The conditions noted are these: time 45 min, 0.75 h. An outline of the steps: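 Male CD1 mice, 8–12 per group, given 20 mg/kg ip alongside vehicle and pregabalin comparator groups. Capsaicin test read out as percentage reduction in capsaicin-induced mechanical hypersensitivity.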

Data set [16] is described as follows: Cmax in CD1 mouse at 20 mg/kg, ip measured upto 24 hrs by UPLC-MS/MS analysis. The conditions noted are these: in vivo. It counts as ADME, organism-based. Set-up: route intraperitoneal, dose 20 mg/kg, time <=24. An outline of the steps: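 Male CD1 mice given a single ip dose of 20 mg/kg. Cmax was taken from the plasma concentration profile.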
Data set [17] in a line: AUC(0 to t) in CD1 mouse at 20 mg/kg, ip measured upto 24 hrs by UPLC-MS/MS analysis. It counts as ADME, organism-based. Set-up: route intraperitoneal, dose 20 mg/kg, time <=24. Conditions: in vivo.
Data set [18] in a line: Induction of motor coordination impairment in CD1 mouse assessed as latency to fall at 20 mg/kg, ip measured upto 180 mins by rotarod test. The format is organism-based. The conditions noted are these: in vivo, 3 h. An outline of the steps:
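Mice were dosed at 20 mg/kg ip, with vehicle and pregabalin groups run in the same paradigm. Latency to fall from the elevated rotating drum was recorded at 30, 120 and 180 min after administration.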
Background: In the rotarod test animals must keep their balance on a rotating rod.

CYP3A4, sequence (P08684 whole entry): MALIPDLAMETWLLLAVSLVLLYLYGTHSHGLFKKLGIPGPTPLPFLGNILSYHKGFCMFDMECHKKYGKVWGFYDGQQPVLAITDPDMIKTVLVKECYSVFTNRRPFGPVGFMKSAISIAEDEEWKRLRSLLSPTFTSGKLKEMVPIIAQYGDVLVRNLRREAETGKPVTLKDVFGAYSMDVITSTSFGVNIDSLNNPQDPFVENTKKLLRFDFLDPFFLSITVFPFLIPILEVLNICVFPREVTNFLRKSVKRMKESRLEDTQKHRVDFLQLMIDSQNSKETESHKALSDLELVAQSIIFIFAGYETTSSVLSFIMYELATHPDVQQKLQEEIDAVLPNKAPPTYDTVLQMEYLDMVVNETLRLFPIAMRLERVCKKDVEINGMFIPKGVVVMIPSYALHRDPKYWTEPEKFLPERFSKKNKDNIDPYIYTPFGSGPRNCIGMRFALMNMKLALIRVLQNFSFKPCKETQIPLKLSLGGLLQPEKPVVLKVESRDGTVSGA
CYP2D6, sequence (P10635 whole entry): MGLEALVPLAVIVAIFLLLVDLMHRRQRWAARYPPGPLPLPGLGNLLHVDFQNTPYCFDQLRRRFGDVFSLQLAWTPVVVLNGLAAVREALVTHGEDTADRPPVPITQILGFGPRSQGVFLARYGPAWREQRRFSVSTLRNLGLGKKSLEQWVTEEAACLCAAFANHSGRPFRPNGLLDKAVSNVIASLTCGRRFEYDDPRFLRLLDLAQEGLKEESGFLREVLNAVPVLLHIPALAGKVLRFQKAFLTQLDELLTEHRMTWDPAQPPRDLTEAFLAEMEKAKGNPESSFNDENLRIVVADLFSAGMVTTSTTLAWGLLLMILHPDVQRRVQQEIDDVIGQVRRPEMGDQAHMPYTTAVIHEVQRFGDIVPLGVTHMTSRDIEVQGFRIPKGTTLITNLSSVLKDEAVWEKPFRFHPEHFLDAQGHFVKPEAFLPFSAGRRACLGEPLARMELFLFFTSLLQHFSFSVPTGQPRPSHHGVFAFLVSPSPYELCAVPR
Voltage-dependent calcium channel subunit alpha-2/delta-1, sequence (P54289 25-956 limits assumed): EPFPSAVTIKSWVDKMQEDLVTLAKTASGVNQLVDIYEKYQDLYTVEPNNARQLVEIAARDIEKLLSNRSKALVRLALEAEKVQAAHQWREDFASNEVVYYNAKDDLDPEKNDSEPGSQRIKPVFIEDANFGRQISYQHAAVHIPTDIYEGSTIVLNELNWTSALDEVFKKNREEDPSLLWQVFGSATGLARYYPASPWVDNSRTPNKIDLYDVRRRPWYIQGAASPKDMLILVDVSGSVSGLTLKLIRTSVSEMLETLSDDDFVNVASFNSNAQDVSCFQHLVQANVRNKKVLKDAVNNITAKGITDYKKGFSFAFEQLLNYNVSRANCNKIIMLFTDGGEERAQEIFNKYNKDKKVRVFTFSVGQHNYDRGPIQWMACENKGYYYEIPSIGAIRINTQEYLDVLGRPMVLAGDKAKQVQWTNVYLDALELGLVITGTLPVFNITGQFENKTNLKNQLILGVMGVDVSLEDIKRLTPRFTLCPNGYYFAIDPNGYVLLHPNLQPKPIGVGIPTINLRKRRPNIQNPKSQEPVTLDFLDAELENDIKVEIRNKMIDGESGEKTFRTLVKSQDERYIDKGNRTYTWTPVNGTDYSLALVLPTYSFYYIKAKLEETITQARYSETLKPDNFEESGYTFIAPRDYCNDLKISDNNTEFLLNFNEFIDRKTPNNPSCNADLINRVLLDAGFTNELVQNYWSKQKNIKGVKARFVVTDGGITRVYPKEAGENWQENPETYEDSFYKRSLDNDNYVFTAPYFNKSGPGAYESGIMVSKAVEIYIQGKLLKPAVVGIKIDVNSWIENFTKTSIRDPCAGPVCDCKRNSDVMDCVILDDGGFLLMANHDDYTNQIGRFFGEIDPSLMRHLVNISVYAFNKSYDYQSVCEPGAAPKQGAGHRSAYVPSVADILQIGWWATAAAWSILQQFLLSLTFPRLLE
Voltage-dependent calcium channel subunit alpha-2/delta-1, sequence (P54289 957-1103 limits assumed): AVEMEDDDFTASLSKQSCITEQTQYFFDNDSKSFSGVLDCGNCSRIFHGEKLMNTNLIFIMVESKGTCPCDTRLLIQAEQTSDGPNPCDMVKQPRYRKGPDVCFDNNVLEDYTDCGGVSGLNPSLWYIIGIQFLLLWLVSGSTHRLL
CYP2C9, sequence (P11712 whole entry): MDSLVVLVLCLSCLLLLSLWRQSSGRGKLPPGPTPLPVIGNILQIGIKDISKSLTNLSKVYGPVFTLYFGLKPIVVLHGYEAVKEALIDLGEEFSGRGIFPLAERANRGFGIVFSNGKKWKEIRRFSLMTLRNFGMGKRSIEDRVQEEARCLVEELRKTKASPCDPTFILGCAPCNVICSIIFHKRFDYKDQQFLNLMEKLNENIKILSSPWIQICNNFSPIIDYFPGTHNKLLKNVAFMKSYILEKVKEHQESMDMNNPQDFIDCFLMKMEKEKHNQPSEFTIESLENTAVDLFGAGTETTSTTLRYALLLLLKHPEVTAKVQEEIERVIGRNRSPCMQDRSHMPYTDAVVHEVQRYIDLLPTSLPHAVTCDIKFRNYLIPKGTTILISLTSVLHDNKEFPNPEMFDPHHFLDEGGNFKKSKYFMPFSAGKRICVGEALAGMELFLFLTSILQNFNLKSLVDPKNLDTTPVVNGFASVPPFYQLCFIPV
Voltage-gated inwardly rectifying potassium channel KCNH2, sequence (Q12809 whole entry): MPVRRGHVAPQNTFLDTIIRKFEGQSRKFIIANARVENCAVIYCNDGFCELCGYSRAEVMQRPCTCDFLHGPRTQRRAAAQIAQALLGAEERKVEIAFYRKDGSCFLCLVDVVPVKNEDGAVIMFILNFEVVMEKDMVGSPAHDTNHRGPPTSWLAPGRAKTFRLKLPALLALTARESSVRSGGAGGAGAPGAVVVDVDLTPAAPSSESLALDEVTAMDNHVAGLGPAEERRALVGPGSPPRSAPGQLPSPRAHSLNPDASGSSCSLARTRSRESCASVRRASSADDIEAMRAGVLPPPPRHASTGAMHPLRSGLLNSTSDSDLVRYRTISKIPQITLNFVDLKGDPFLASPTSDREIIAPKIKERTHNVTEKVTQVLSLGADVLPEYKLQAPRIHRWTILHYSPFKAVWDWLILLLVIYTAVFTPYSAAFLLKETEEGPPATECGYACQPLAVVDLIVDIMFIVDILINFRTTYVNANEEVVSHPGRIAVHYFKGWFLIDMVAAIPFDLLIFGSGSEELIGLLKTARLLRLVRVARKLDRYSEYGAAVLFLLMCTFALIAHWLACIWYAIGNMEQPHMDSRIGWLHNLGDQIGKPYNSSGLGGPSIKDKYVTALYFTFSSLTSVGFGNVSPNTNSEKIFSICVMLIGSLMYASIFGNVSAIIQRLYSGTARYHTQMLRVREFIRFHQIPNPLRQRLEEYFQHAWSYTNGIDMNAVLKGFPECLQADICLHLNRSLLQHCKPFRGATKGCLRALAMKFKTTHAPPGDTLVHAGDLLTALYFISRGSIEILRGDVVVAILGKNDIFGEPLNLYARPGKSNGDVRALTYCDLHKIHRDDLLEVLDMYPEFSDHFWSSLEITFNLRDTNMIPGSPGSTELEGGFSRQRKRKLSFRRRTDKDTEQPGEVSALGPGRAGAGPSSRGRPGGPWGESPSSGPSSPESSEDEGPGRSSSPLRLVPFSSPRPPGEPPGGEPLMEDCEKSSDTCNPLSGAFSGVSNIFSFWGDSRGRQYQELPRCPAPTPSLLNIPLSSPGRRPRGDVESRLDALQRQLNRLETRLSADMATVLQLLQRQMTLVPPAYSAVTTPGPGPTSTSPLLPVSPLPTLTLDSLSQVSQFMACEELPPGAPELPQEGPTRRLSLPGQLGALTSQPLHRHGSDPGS
CYP1A2, sequence (P05177 whole entry, canonical isoform): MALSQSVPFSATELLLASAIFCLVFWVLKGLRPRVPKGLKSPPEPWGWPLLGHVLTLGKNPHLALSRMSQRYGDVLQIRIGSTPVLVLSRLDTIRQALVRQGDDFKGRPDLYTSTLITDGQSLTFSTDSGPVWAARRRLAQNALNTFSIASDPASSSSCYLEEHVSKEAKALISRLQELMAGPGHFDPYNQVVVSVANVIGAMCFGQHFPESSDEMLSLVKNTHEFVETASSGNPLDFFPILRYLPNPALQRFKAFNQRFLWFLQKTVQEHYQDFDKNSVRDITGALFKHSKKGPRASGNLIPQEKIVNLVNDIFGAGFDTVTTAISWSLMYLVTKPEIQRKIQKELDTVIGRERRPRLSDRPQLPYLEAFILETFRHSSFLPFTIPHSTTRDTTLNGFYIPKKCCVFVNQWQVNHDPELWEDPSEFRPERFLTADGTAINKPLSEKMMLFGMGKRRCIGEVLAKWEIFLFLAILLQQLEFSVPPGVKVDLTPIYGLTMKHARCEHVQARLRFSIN
CYP2C19, sequence (P33261 whole entry): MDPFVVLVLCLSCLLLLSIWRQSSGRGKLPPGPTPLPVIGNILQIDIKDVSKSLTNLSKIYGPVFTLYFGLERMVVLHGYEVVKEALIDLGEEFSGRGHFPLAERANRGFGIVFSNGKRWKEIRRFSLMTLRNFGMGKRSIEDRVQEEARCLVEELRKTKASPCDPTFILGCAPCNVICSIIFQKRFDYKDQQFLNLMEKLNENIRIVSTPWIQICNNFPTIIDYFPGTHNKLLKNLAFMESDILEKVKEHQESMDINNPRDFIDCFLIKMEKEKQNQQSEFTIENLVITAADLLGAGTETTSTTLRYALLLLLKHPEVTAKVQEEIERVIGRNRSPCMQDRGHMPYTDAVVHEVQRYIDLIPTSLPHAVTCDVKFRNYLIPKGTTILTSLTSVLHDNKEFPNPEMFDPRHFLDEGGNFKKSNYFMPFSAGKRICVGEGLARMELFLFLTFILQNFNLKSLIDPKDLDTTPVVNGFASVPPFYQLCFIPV

Turning to `CCC[C@H](c1nc2ccncc2c(=O)n1CC)N1CCN[C@H](C)C1`, in [1], the Ki worked out at 6 nM. In data set [2], the inhibition at 0.5 h, 1 µM came out at 46%. The compound further registered a logP in [3] of 2.22. The logD in data set [4] worked out at 0.49. The inhibition at 1 µM in data set [5], in data set [6], in data set [7] and in data set [8] was below 50% throughout. In addition, the figures for the microsomal CLint at 1 µM in [9], in data set [10] and in [11] were 2.6 µL/min/mg, 3.9 µL/min/mg and 4.1 µL/min/mg, respectively. This compound yielded an IC50 in data set [12] above 10000 nM. Also, the Papp in [13] amounted to 4.3 ×10⁻⁶ cm/s. Besides, the efflux ratio in data set [14] amounted to 5.4. For the same compound, the values for the Activity in data set [15] and in data set [18] were 69% and “Non-Toxic”, respectively. Besides, the concentration in [16] peaked (Cmax) at 3070 ng/mL. The compound further returned an AUC(0-t) at 24 h in data set [17] of 8050 ng·h/mL.

The values are drawn from ChEMBL document CHEMBL4823330, “Piperazinyl Bicyclic Derivatives as Selective Ligands of the α2δ-1 Subunit of Voltage-Gated Calcium Channels” (ACS Med Chem Lett, 2021).
